In ChEMBL document CHEMBL5724801, “EUbOPEN Chemogenomics Library - Multiplex” (2024):
Where “and” joins values, the source holds several entries; their conditions need not be identical. Identical values can stand only once.

Test system: U2OS
Test: Multiplex assay against U2OS
Type: toxicity, cell-based
Conditions: human
How it was run: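 Compound was added to live cells that had been stained at seeding with Hoechst33342, BioTracker Green Microtubule Cytoskeleton Dye, MitoTracker Red and Annexin V Alexa Fluor 680, and imaging followed on a CQ1 microscope at 37°C and 5% CO2. CellPathfinder machine-learning gating divided cells into Hoechst high-intensity objects or normal cells, normal cells into healthy, pyknosed or fragmented nuclei, and pyknosed cells into mitotic or apoptotic. Tubulin, mitochondrial-mass and membrane-permeability phenotypes are per cents of healthy-nucleus cells.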

[1] = 12 h, 1 µM, compound concentration 1 uM
[2] = 12 h, 10 µM, compound concentration 10 uM
[3] = 24 h, 1 µM, compound concentration 1 uM
[4] = 24 h, 10 µM, compound concentration 10 uM
[5] = 48 h, 1 µM, compound concentration 1 uM
[6] = 48 h, 10 µM, compound concentration 10 uM

Which results are given for `Cl.c1ccc2c(c1)CCC[C@H]2Nc1nc2ccccc2[nH]1`?
Population Apoptotic (%) [1]: 51.52% and 50%; Population Fragmented Nuclei (%) [1]: 1.35% and 1.11%; Population Healthy Nuclei (%) [1]: 89.73% and 86.67%; Population Hoechst High Intensity Objects (%) [1]: 0%; Population Membrane Permeable-Phenotype (%) [1]: 0.9% and 4.49%; Population Mitochondria Different-Phenotype (%) [1]: 0% and 8.33%; Population Mitotic Cells (%) [1]: 48.48% and 50%; Population Normal (%) [1]: 100%; Population Pyknosed Nuclei (%) [1]: 8.92% and 12.22%; Population Tubulin-Different-Phenotype (%) [1]: 0.9% and 0.64%; Total Cell Count [1]: 370 and 180; Population Apoptotic (%) [2]: 34.15% and 18.18%; Population Fragmented Nuclei (%) [2]: 1.73% and 1.16%; Population Healthy Nuclei (%) [2]: 88.15% and 86.13%; Population Hoechst High Intensity Objects (%) [2]: 0%; Population Membrane Permeable-Phenotype (%) [2]: 1.96% and 2.01%; Population Mitotic Cells (%) [2]: 65.85% and 81.82%; Population Normal (%) [2]: 100%; Population Pyknosed Nuclei (%) [2]: 10.12% and 12.72%; Population Tubulin-Different-Phenotype (%) [2]: 1.96% and 2.01%; Total Cell Count [2]: 405 and 173; Population Apoptotic (%) [3]: 36.36% and 51.52%; Population Fragmented Nuclei (%) [3]: 1.17% and 2.47%; Population Healthy Nuclei (%) [3]: 92.41% and 83.95%; Population Hoechst High Intensity Objects (%) [3]: 0.19% and 0%; Population Membrane Permeable-Phenotype (%) [3]: 0.42% and 2.94%; Population Mitochondria Different-Phenotype (%) [3]: 0.21% and 7.35%; Population Mitotic Cells (%) [3]: 63.64% and 48.48%; Population Normal (%) [3]: 99.81% and 100%; Population Pyknosed Nuclei (%) [3]: 6.42% and 13.58%; Population Tubulin-Different-Phenotype (%) [3]: 0.21% and 1.47%; Total Cell Count [3]: 515 and 243; Population Apoptotic (%) [4]: 40% and 51.85%; Population Fragmented Nuclei (%) [4]: 2.23% and 2.74%; Population Healthy Nuclei (%) [4]: 89.41% and 84.93%; Population Hoechst High Intensity Objects (%) [4]: 0%; Population Membrane Permeable-Phenotype (%) [4]: 1.87% and 2.69%; Population Mitochondria Different-Phenotype (%) [4]: 0.42% and 8.06%; Population Mitotic Cells (%) [4]: 60% and 48.15%; Population Normal (%) [4]: 100%; Population Pyknosed Nuclei (%) [4]: 8.36% and 12.33%; Population Tubulin-Different-Phenotype (%) [4]: 1.87% and 1.08%; Total Cell Count [4]: 538 and 219; Population Apoptotic (%) [5]: 36.59% and 47.06%; Population Fragmented Nuclei (%) [5]: 3.12% and 2.18%; Population Healthy Nuclei (%) [5]: 88.61% and 85.44%; Population Hoechst High Intensity Objects (%) [5]: 0%; Population Membrane Permeable-Phenotype (%) [5]: 0.46% and 2.27%; Population Mitochondria Different-Phenotype (%) [5]: 0.11% and 6.25%; Population Mitotic Cells (%) [5]: 63.41% and 52.94%; Population Normal (%) [5]: 100%; Population Pyknosed Nuclei (%) [5]: 8.27% and 12.38%; Population Tubulin-Different-Phenotype (%) [5]: 0.57% and 0.85%; Total Cell Count [5]: 992 and 412; Population Apoptotic (%) [6]: 41.57% and 48.08%; Population Fragmented Nuclei (%) [6]: 2.25% and 2.98%; Population Healthy Nuclei (%) [6]: 88.65% and 82.93%; Population Hoechst High Intensity Objects (%) [6]: 0% and 0.27%; Population Membrane Permeable-Phenotype (%) [6]: 1.5% and 3.92%; Population Mitochondria Different-Phenotype (%) [6]: 0% and 3.92%; Population Mitotic Cells (%) [6]: 58.43% and 51.92%; Population Normal (%) [6]: 100% and 99.73%; Population Pyknosed Nuclei (%) [6]: 9.1% and 14.09%; Population Tubulin-Different-Phenotype (%) [6]: 1.5% and 2.61%; Total Cell Count [6]: 978 and 370
